From ChEMBL document CHEMBL1926550, “Synthesis and antibacterial activity of naphthyridone derivatives containing mono/difluoro-methyloxime pyrrolidine scaffolds” (2012)
In brackets after ≈: the same amount, converted by molar mass.

What was measured:
Assay type in all cases: functional
Staphylococcus aureus [1] = experiment: Antibacterial activity against methicillin-resistant Staphylococcus aureus 10-4 after 18 hrs by two fold serial dilution method; details: 10-4, 18 h
Method in brief: (§1)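 Agar two-fold serial dilution in melted Mueller-Hinton agar, 128 to 0.008 μg/mL. Plates inoculated with 10⁴ cfu, incubated 35 °C for 18 h. MIC taken as lowest concentration giving no visible growth on the plate.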

Klebsiella pneumoniae [2] = experiment: Antibacterial activity against Klebsiella pneumoniae 10-3 after 18 hrs by two fold serial dilution method; details: 10-3, 18 h
Method in brief: (§2)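 Agar two-fold serial dilution in melted Mueller-Hinton agar, final concentrations 128 down to 0.008 μg/mL. Plates inoculated with 10⁴ cfu and incubated at 35 °C for 18 h. MIC taken as the lowest concentration giving no visible growth on the plate.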

Staphylococcus aureus [3] = experiment: Antibacterial activity against Staphylococcus aureus ATCC 25923 after 18 hrs by two fold serial dilution method; details: ATCC 25923, 18 h; method in brief: as §2
Enterococcus faecium [4] = experiment: Antibacterial activity against Enterococcus faecium 09-5 after 18 hrs by two fold serial dilution method; details: 09-5, 18 h; method in brief: as §2
Enterococcus faecalis [5] = experiment: Ratio of ciprofloxacin MIC to compound MIC for Enterococcus faecalis 09-2
Klebsiella pneumoniae [6] = experiment: Antibacterial activity against Klebsiella pneumoniae 10-1 after 18 hrs by two fold serial dilution method; details: 10-1, 18 h; method in brief: as §2
Pseudomonas aeruginosa [7] = experiment: Antibacterial activity against Pseudomonas aeruginosa 10-2 after 18 hrs by two fold serial dilution method; details: 10-2, 18 h; method in brief: as §2
Enterococcus faecium [8] = experiment: Antibacterial activity against Enterococcus faecium 09-4 after 18 hrs by two fold serial dilution method; details: 09-4, 18 h; method in brief: as §2
[9] = tested on: Staphylococcus epidermidis; experiment: Antibacterial activity against methicillin-resistant Staphylococcus epidermidis 10-1 after 18 hrs by two fold serial dilution method; details: 10-1, 18 h; method in brief: as §1
Pseudomonas aeruginosa [10] = experiment: Antibacterial activity against Pseudomonas aeruginosa ATCC 27853 after 18 hrs by two fold serial dilution method; details: ATCC 27853, 18 h; method in brief: as §2
Staphylococcus aureus [11] = experiment: Ratio of ciprofloxacin MIC to compound MIC for methicillin-resistant Staphylococcus aureus 10-2
Enterococcus faecalis [12] = experiment: Ratio of gemifloxacin MIC to compound MIC for Enterococcus faecalis 09-2
Enterococcus faecium [13] = experiment: Antibacterial activity against Enterococcus faecium 09-1 after 18 hrs by two fold serial dilution method; details: 09-1, 18 h; method in brief: as §2
[14] = tested on: Staphylococcus epidermidis; experiment: Antibacterial activity against methicillin-resistant Staphylococcus epidermidis 10-2 after 18 hrs by two fold serial dilution method; details: 10-2, 18 h; method in brief: as §1
Escherichia coli [15] = experiment: Antibacterial activity against Escherichia coli 10-2 after 18 hrs by two fold serial dilution method; details: 10-2, 18 h; method in brief: as §2
Enterococcus faecalis [16] = experiment: Antibacterial activity against Enterococcus faecalis 09-2 after 18 hrs by two fold serial dilution method; details: 09-2, 18 h; method in brief: as §2
Staphylococcus aureus [17] = experiment: Ratio of gemifloxacin MIC to compound MIC for methicillin-resistant Staphylococcus aureus 10-2
Pseudomonas aeruginosa [18] = experiment: Antibacterial activity against Pseudomonas aeruginosa 10-1 after 18 hrs by two fold serial dilution method; details: 10-1, 18 h; method in brief: as §2
Staphylococcus aureus [19] = experiment: Antibacterial activity against methicillin-resistant Staphylococcus aureus 10-3 after 18 hrs by two fold serial dilution method; details: 10-3, 18 h; method in brief: as §1
Staphylococcus aureus [20] = experiment: Antibacterial activity against methicillin-resistant Staphylococcus aureus 10-1 after 18 hrs by two fold serial dilution method; details: 10-1, 18 h; method in brief: as §1
Staphylococcus aureus [21] = experiment: Antibacterial activity against methicillin-sensitive Staphylococcus aureus 10-5 after 18 hrs by two fold serial dilution method; details: 10-5, 18 h; method in brief: as §2
Escherichia coli [22] = experiment: Antibacterial activity against Escherichia coli ATCC 25922 after 18 hrs by two fold serial dilution method; details: ATCC 25922, 18 h; method in brief: as §2
Streptococcus pneumoniae = experiment: Antibacterial activity against Streptococcus pneumoniae 10-1 after 18 hrs by two fold serial dilution method; details: 10-1, 18 h; method in brief: as §2
Escherichia coli [23] = experiment: Antibacterial activity against Escherichia coli 10-3 after 18 hrs by two fold serial dilution method; details: 10-3, 18 h; method in brief: as §2
[24] = tested on: Staphylococcus epidermidis; experiment: Antibacterial activity against methicillin-sensitive Staphylococcus epidermidis 10-1 after 18 hrs by two fold serial dilution method; details: 10-1, 18 h; method in brief: as §2
Staphylococcus aureus [25] = experiment: Antibacterial activity against methicillin-sensitive Staphylococcus aureus 10-3 after 18 hrs by two fold serial dilution method; details: 10-3, 18 h; method in brief: as §2
Enterococcus faecium [26] = experiment: Antibacterial activity against Enterococcus faecium 09-2 after 18 hrs by two fold serial dilution method; details: 09-2, 18 h; method in brief: as §2
Staphylococcus aureus [27] = experiment: Ratio of moxifloxacin MIC to compound MIC for methicillin-resistant Staphylococcus aureus 10-2
Enterococcus faecalis [28] = experiment: Antibacterial activity against Enterococcus faecalis 09-1 after 18 hrs by two fold serial dilution method; details: 09-1, 18 h; method in brief: as §2
Escherichia coli [29] = experiment: Antibacterial activity against Escherichia coli 09-3 after 18 hrs by two fold serial dilution method; details: 09-3, 18 h; method in brief: as §2
Staphylococcus aureus [30] = experiment: Antibacterial activity against methicillin-sensitive Staphylococcus aureus 10-4 after 18 hrs by two fold serial dilution method; details: 10-4, 18 h; method in brief: as §2
Staphylococcus aureus [31] = experiment: Antibacterial activity against methicillin-sensitive Staphylococcus aureus 10-2 after 18 hrs by two fold serial dilution method; details: 10-2, 18 h; method in brief: as §2
[32] = tested on: Staphylococcus epidermidis; experiment: Antibacterial activity against methicillin-sensitive Staphylococcus epidermidis 10-2 after 18 hrs by two fold serial dilution method; details: 10-2, 18 h; method in brief: as §2
Klebsiella pneumoniae [33] = experiment: Antibacterial activity against Klebsiella pneumoniae 09-2 after 18 hrs by two fold serial dilution method; details: 09-2, 18 h; method in brief: as §2
Escherichia coli [34] = experiment: Antibacterial activity against Escherichia coli 09-1 after 18 hrs by two fold serial dilution method; details: 09-1, 18 h; method in brief: as §2
Staphylococcus aureus [35] = experiment: Antibacterial activity against methicillin-sensitive Staphylococcus aureus 10-6 after 18 hrs by two fold serial dilution method; details: 10-6, 18 h; method in brief: as §2
Escherichia coli [36] = experiment: Antibacterial activity against Escherichia coli 09-2 after 18 hrs by two fold serial dilution method; details: 09-2, 18 h; method in brief: as §2
Staphylococcus aureus [37] = experiment: Antibacterial activity against methicillin-sensitive Staphylococcus aureus 10-1 after 18 hrs by two fold serial dilution method; details: 10-1, 18 h; method in brief: as §2
Enterococcus faecium [38] = experiment: Antibacterial activity against Enterococcus faecium 09-6 after 18 hrs by two fold serial dilution method; details: 09-6, 18 h; method in brief: as §2
Enterococcus faecalis [39] = experiment: Ratio of moxifloxacin MIC to compound MIC for Enterococcus faecalis 09-2
Escherichia coli [40] = experiment: Antibacterial activity against Escherichia coli 10-1 after 18 hrs by two fold serial dilution method; details: 10-1, 18 h; method in brief: as §2
Enterococcus faecium [41] = experiment: Antibacterial activity against Enterococcus faecium 09-3 after 18 hrs by two fold serial dilution method; details: 09-3, 18 h; method in brief: as §2
Staphylococcus aureus [42] = experiment: Antibacterial activity against methicillin-resistant Staphylococcus aureus 10-2 after 18 hrs by two fold serial dilution method; details: 10-2, 18 h; method in brief: as §1
Pseudomonas aeruginosa [43] = experiment: Antibacterial activity against Pseudomonas aeruginosa 10-3 after 18 hrs by two fold serial dilution method; details: 10-3, 18 h; method in brief: as §2

## CC1(CN)CN(c2nc3c(cc2F)c(=O)c(C(=O)O)cn3C2CC2)C/C1=N\OCF (racemic)
Staphylococcus aureus [1]
  MIC: 4 µg/mL (≈ 9.49 µM)
Klebsiella pneumoniae [2]
  MIC: 0.125 µg/mL (≈ 0.297 µM)
Staphylococcus aureus [3]
  MIC: 0.008 µg/mL (≈ 0.019 µM)
Enterococcus faecium [4]
  MIC: 16 µg/mL (≈ 38 µM)
Enterococcus faecalis [5]
  Ratio: 64
Klebsiella pneumoniae [6]
  MIC: 0.015 µg/mL (≈ 0.0356 µM)
Pseudomonas aeruginosa [7]
  MIC: 16 µg/mL (≈ 38 µM)
Enterococcus faecium [8]
  MIC: 0.06 µg/mL (≈ 0.142 µM)
[9]
  MIC: 1 µg/mL (≈ 2.37 µM)
Pseudomonas aeruginosa [10]
  MIC: 0.125 µg/mL (≈ 0.297 µM)
Staphylococcus aureus [11]
  Ratio: 64
Enterococcus faecalis [12]
  Ratio: 4
Enterococcus faecium [13]
  MIC: 16 µg/mL (≈ 38 µM)
[14]
  MIC: 0.5 µg/mL (≈ 1.19 µM)
Escherichia coli [15]
  MIC: 0.125 µg/mL (≈ 0.297 µM)
Enterococcus faecalis [16]
  MIC: 1 µg/mL (≈ 2.37 µM)
Staphylococcus aureus [17]
  Ratio: 2
Pseudomonas aeruginosa [18]
  MIC: 0.008 µg/mL (≈ 0.019 µM)
Staphylococcus aureus [19]
  MIC: 4 µg/mL (≈ 9.49 µM)
Staphylococcus aureus [20]
  MIC: 4 µg/mL (≈ 9.49 µM)
Staphylococcus aureus [21]
  MIC: 0.03 µg/mL (≈ 0.0712 µM)
Escherichia coli [22]
  MIC: 0.008 µg/mL (≈ 0.019 µM)
Streptococcus pneumoniae
  MIC: 0.5 µg/mL (≈ 1.19 µM)
Escherichia coli [23]
  MIC: 32 µg/mL (≈ 75.9 µM)
[24]
  MIC: 8 µg/mL (≈ 19 µM)
Staphylococcus aureus [25]
  MIC: 0.25 µg/mL (≈ 0.593 µM)
Enterococcus faecium [26]
  MIC: 16 µg/mL (≈ 38 µM)
Staphylococcus aureus [27]
  Ratio: 32
Enterococcus faecalis [28]
  MIC: 4 µg/mL (≈ 9.49 µM)
Escherichia coli [29]
  MIC: 32 µg/mL (≈ 75.9 µM)
Staphylococcus aureus [30]
  MIC: 0.06 µg/mL (≈ 0.142 µM)
Staphylococcus aureus [31]
  MIC: 1 µg/mL (≈ 2.37 µM)
[32]
  MIC: 64 µg/mL (≈ 152 µM)
Klebsiella pneumoniae [33]
  MIC: 128 µg/mL (≈ 304 µM)
Escherichia coli [34]
  MIC: 64 µg/mL (≈ 152 µM)
Staphylococcus aureus [35]
  MIC: 0.125 µg/mL (≈ 0.297 µM)
Escherichia coli [36]
  MIC: > 128 µg/mL
Staphylococcus aureus [37]
  MIC: 0.06 µg/mL (≈ 0.142 µM)
Enterococcus faecium [38]
  MIC: 0.06 µg/mL (≈ 0.142 µM)
Enterococcus faecalis [39]
  Ratio: 16
Escherichia coli [40]
  MIC: 64 µg/mL (≈ 152 µM)
Enterococcus faecium [41]
  MIC: 8 µg/mL (≈ 19 µM)
Staphylococcus aureus [42]
  MIC: 0.25 µg/mL (≈ 0.593 µM)
Pseudomonas aeruginosa [43]
  MIC: 4 µg/mL (≈ 9.49 µM)
